The structures appear in SMILES notation.

Holding throughout (format): functional, Muscle tissue
The species named for assay [1] is Rattus norvegicus. The experiment in a line: Effect of compound on catalase measured as disappearance of H2O2 in isolated rat heart muscle subjected to global ischemia. Summed up:
(§1)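 Isolated rat hearts: 10 min initial perfusion, then 15 min recirculating Krebs with drug (diluted from 10⁻² M DMSO stock; final DMSO 0.01% v/v, matched in controls), 30 min global ischemia, then 30 min reperfusion with the same regime. Hearts were homogenized and frozen in liquid nitrogen. Enzymes were assayed in the centrifuged supernatant, normalized […]; mean ± S.D.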

The species named for assay [2] is Rattus norvegicus. Nature of the assay: Effect of compound on Glutathione peroxidase measured as disappearance of NADPH in isolated rat heart muscle subjected to global ischemia. Summed up: as §1
For assay [3], the species on record is Rattus norvegicus. The experiment in a line: Superoxide dismutase activity measured as inhibition of Cytochrome C reduction by 50% in isolated rat heart muscle subjected to global ischemia. Summed up: as §1

In the case of `CC(C)(C)c1cc(-c2cc(=O)c3ccc(O)cc3o2)cc(C(C)(C)C)c1O`, the Activity in assay [1] is on record as 21 U (mg of protein)-1; in assay [2], 1982 U (mg of protein)-1; in assay [3], 8433 U (mg of protein)-1.
The matching figures for `CC(C)(C)c1cc(/C=C2\C(=O)c3ccc(O)cc3OC2c2cc(C(C)(C)C)c(O)c(C(C)(C)C)c2)cc(C(C)(C)C)c1O` (stereo not drawn): 21 U (mg of protein)-1, 1906 U (mg of protein)-1 and 8935 U (mg of protein)-1.
In the case of `CC(C)(C)c1cc(/C=C/C(=O)c2ccc(O)cc2O)cc(C(C)(C)C)c1O`, the Activity in assay [1] is 20 U (mg of protein)-1; in assay [2] it was 1879 U (mg of protein)-1; in assay [3] it was 8740 U (mg of protein)-1.
The matching figures for `Oc1ncnc2[nH]ncc12` [ALLOPURINOL]: 21 U (mg of protein)-1, 1912 U (mg of protein)-1 and 9800 U (mg of protein)-1.
Turning to `Cc1cc(C(C)(C)C)c(O)c(C(C)(C)C)c1` [BUTYLATED HYDROXYTOLUENE], the Activity in assay [1] was 20 U (mg of protein)-1; in assay [2], 1803 U (mg of protein)-1; in assay [3], 9636 U (mg of protein)-1.
For `C[C@@H]1O[C@@H](OC[C@H]2O[C@@H](Oc3c(-c4ccc(O)c(O)c4)oc4cc(O)cc(O)c4c3=O)[C@H](O)[C@@H](O)[C@@H]2O)[C@H](O)[C@H](O)[C@H]1O` [RUTIN] the same measures were 21 U (mg of protein)-1, 1829 U (mg of protein)-1 and 9077 U (mg of protein)-1.

The values above are taken from ChEMBL document CHEMBL1134044, “Beneficial effects of different flavonoids, on functional recovery after ischemia and reperfusion in isolated rat heart” (2001).
